The source made the active and inactive calls. No cut-off for these calls is given here.
Assays:
[1] = Effect on [35S]His-tagged HRI stability in heme-deficient reticulocyte lysate assessed as loss of [35S]His-tagged HRI at 4 mM after 45 mins by SDS-PAGE and autoradiography
Outline: (§1)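 Wild-type [35S]His-tagged HRI made by coupled transcription-translation in reticulocyte lysate with [35S]methionine. Compound or DMSO (4% v/v) added after 20 min, then 10 min more. Sample diluted into 7 volumes of heme-deficient lysate (hemin 20 µM as reference) holding the same compound level, 45 min. HRI pulled down on NTA-Ni resin, 1 h on ice. SDS-PAGE and autoradiography; mobility shift and band densitometry as % of minus-heme control.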

[2] = Inhibition of Hsp90-mediated [35S]His-tagged HRI maturation in heme-deficient reticulocyte lysate at 4 mM after 45 mins by SDS-PAGE and autoradiography; outline: as §1
[3] = target: T1, Hsp90 co-chaperone Cdc37 (Homo sapiens) (UniProt Q16543); test: Inhibition of Cdc37 interaction with heme-regulated [35S]His-tagged eIF2alpha K199R mutant kinase in reticulocyte lysate assessed as coadsorbed Cdc37 at 80 uM after 40 mins by SDS-PAGE and Western blot analysis
T1 sequence (whole entry): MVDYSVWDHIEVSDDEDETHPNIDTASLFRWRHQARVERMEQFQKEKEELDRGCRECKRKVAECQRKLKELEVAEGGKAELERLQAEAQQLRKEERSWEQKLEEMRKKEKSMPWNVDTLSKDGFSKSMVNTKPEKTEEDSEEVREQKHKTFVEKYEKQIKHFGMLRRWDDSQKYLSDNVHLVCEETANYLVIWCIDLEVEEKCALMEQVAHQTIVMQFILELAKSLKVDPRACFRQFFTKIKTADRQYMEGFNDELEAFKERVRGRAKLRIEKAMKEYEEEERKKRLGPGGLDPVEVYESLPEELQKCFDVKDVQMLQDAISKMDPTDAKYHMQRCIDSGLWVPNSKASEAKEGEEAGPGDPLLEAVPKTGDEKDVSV
Outline: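 His-tagged kinase-dead HRI K199R made by TnT in reticulocyte lysate with [35S]methionine. After 10 min of synthesis, compound or DMSO (4% v/v) added, then 40 min more. Immunoadsorbed with anti-His-tag antibody on anti-mouse-IgG agarose. Washed four times in 10 mM PIPES pH 7.2, 100 mM NaCl. Co-adsorbed Hsp90, Hsp70 and Cdc37 read by SDS-PAGE and Western blot; plasmid-free lysate as nonspecific control.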

[4] = Effect on [35S]His-tagged HRI stability in heme-deficient reticulocyte lysate assessed as loss of [35S]His-tagged HRI at 80 uM after 45 mins by SDS-PAGE and autoradiography; outline: as §1
[5] = Inhibition of Hsp90-mediated [35S]His-tagged HRI maturation in heme-deficient reticulocyte lysate at 80 uM after 45 mins by SDS-PAGE and autoradiography; outline: as §1
[6] = target: T2, Heat shock protein HSP90 (Homo sapiens, UniProt P07900+P08238); test: Inhibition of Hsp90 in human HeLa cells assessed as Akt degradation at 0.01 to 20 uM by Western blot analysis; format: cell-based
Outline: (§2)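 Cells (1×10^6 per dish) were attached overnight, then exposed to the compound for 36 h. […] Extracts (10 µg protein) were Western blotted for Her2, Akt, Raf-1, Hsp90 and Hsp70, with actin as loading control.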

[7] = target: T2, Heat shock protein HSP90; test: Inhibition of Hsp90 in human MCF7 cells assessed as induction of Hsp90 expression after 36 hrs by Western blot analysis; format: cell-based; outline: as §2
[8] = Inhibition of Hsp90-dependent refolding of luciferase in reticulocyte lysate by microplate reader
[9] = Inhibition of Hsp90-mediated [35S]His-tagged HRI maturation in heme-deficient reticulocyte lysate at 50 uM after 45 mins by SDS-PAGE and autoradiography
Outline: (§3)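 [35S]His-tagged wild-type HRI was made by transcription-translation in reticulocyte lysate. Compound or 4% v/v DMSO was added at 20 min, followed by 10 min more. Samples were diluted into 7 volumes of heme-deficient lysate holding the same compound concentration; hemin-supplemented (20 µM) lysate was the reference. After 45 min, HRI was captured on Ni-NTA on ice for 1 h. Maturation was scored by mobility shift on SDS-PAGE and autoradiography.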

[10] = target: T2, Heat shock protein HSP90; test: Binding affinity to human Hsp90 C-terminal domain (531 to 732) expressed in Escherichia coli DE-3cstar cells by SPR analysis
Outline: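 Hsp90 N-terminal (aa 1–241) or C-terminal (aa 531–732) domain was expressed in E. coli, Ni-NTA purified, His-tag TEV-cleaved, then gel-filtered and biotinylated for SPR. Analyte was injected in 10 mM PIPES pH 7.4, 300 mM NaCl, 2% DMSO at 15 µL/min, 25 °C. […] Triplicates; ka, kd and KD were derived from fits.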

[11] = Effect on [35S]His-tagged HRI stability in heme-deficient reticulocyte lysate assessed as loss of [35S]His-tagged HRI at 50 uM after 45 mins by SDS-PAGE and autoradiography
[12] = target: T2, Heat shock protein HSP90; test: Inhibition of Hsp90 in human SKBR3 cells assessed as induction of Hsp70 expression after 36 hrs by Western blot analysis; format: cell-based; details: SK-BR-3; outline: as §2
[13] = test system: HeLa; test: Antiproliferative activity against human HeLa cells assessed as inhibition of cell growth after 72 hrs by cell titer 96 assay; format: functional
Outline: (§4)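 Cells seeded at 2000/well and left to attach overnight. HeLa was grown in MEM with non-essential amino acids, 2 mM glutamine and 10% FBS. SkBr3 was grown in DMEM/F12 (1:1) with penicillin/streptomycin and 10% FBS. Varying compound concentrations or 1% DMSO vehicle were added for 72 h at 37 °C. Tetrazolium reagent was added for 1 h, then A490 read; viability expressed as % of DMSO wells.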

[14] = target: T2, Heat shock protein HSP90; test: Inhibition of Hsp90 in human HeLa cells assessed as Raf degradation at 0.01 to 20 uM after 36 hrs by Western blot analysis; format: cell-based; outline: as §2
[15] = target: T2, Heat shock protein HSP90; test: Inhibition of Hsp90 in human HeLa cells assessed as Her2 degradation at 0.01 to 20 uM after 36 hrs by Western blot analysis; format: cell-based; outline: as §2
[16] = target: T2, Heat shock protein HSP90; test: Inhibition of Hsp90 in human SKBR3 cells assessed as Her2 degradation after 36 hrs by Western blot analysis; format: cell-based; details: SK-BR-3
Outline: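 SkBr3 cells (1×10^6 per dish) were attached overnight, then exposed to the compound for 36 h. […] Her2 was Western blotted from 1 µg extract protein, with actin as loading control.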

[17] = test system: SK-BR-3; test: Antiproliferative activity against human SKBR3 cells assessed as inhibition of cell growth after 72 hrs by cell titer 96 assay; format: functional; details: SK-BR-3, 72 h; outline: as §4
[18] = target: T2, Heat shock protein HSP90; test: Inhibition of Hsp90 in human MCF7 cells assessed as Akt degradation after 36 hrs by Western blot analysis; format: cell-based; outline: as §2
[19] = target: T2, Heat shock protein HSP90; test: Inhibition of Hsp90 in human SKBR3 cells assessed as Akt degradation after 36 hrs by Western blot analysis; format: cell-based; details: SK-BR-3; outline: as §2
[20] = target: T2, Heat shock protein HSP90; test: Inhibition of Hsp90 in human MCF7 cells assessed as Her2 degradation after 36 hrs by Western blot analysis; format: cell-based; outline: as §2
[21] = target: T2, Heat shock protein HSP90; test: Inhibition of Hsp90 in human MCF7 cells assessed as induction of Hsp70 expression after 36 hrs by Western blot analysis; format: cell-based; outline: as §2
[22] = target: T1, Hsp90 co-chaperone Cdc37 (Homo sapiens); details: 50 uM
[23] = target: T2, Heat shock protein HSP90; test: Inhibition of Hsp90 in human SKBR3 cells assessed as induction of Hsp90 expression after 36 hrs by Western blot analysis; format: cell-based; details: SK-BR-3; outline: as §2
[24] = target: T2, Heat shock protein HSP90; test: Inhibition of Hsp90 in human SKBR3 cells assessed as Raf degradation after 36 hrs by Western blot analysis; format: cell-based; details: SK-BR-3; outline: as §2
[25] = target: T2, Heat shock protein HSP90; test: Binding affinity to human Hsp90 N-terminal domain (1 to 241) expressed in Escherichia coli DE-3 Star cells by SPR analysis in presence of 20 uM geldanamycin
[26] = target: T2, Heat shock protein HSP90; test: Binding affinity to human full length Hsp90 expressed in insect Sf9 cells by SPR analysis
Outline: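 Full-length human Hsp90β from baculovirus-infected Sf9 cells was amine-coupled by EDC/NHS to a carboxyl SPR chip (about 2000 RU). Compound at 1.0–50 µM was injected in 10 mM PIPES pH 7.4, 300 mM NaCl, 2% DMSO at 15 µL/min, 25 °C. Measured in triplicate; ka, kd and KD were derived from curve fits.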

[27] = target: T2, Heat shock protein HSP90; test: Inhibition of Hsp90 in human MCF7 cells assessed as Raf degradation after 36 hrs by Western blot analysis; format: cell-based; outline: as §2
[28] = target: T2, Heat shock protein HSP90; test: Binding affinity to human Hsp90 N-terminal domain (1 to 241) expressed in Escherichia coli DE-3 Star cells by SPR analysis
[29] = Effect on [35S]His-tagged HRI stability in heme-deficient reticulocyte lysate assessed as loss of [35S]His-tagged HRI at 400 uM after 45 mins by SDS-PAGE and autoradiography
[30] = Inhibition of Hsp90-mediated [35S]His-tagged HRI maturation in heme-deficient reticulocyte lysate at 400 uM after 45 mins by SDS-PAGE and autoradiography; outline: as §3
[31] = Inhibition of Hsp90-mediated [35S]His-tagged HRI maturation in heme-deficient reticulocyte lysate at 100 uM after 45 mins by SDS-PAGE and autoradiography; outline: as §3
[32] = target: T1, Hsp90 co-chaperone Cdc37 (Homo sapiens); details: 100 uM
[33] = Effect on [35S]His-tagged HRI stability in heme-deficient reticulocyte lysate assessed as loss of [35S]His-tagged HRI at 100 uM after 45 mins by SDS-PAGE and autoradiography
[34] = Inhibition of Hsp90-mediated [35S]His-tagged HRI maturation in heme-deficient reticulocyte lysate at 20 mM after 45 mins by SDS-PAGE and autoradiography; outline: as §1
[35] = target: Hsp90 co-chaperone Cdc37 (Homo sapiens) (UniProt Q16543); details: 20 mM
[36] = Effect on [35S]His-tagged HRI stability in heme-deficient reticulocyte lysate assessed as loss of [35S]His-tagged HRI at 20 mM after 45 mins by SDS-PAGE and autoradiography; outline: as §1

Compound: CO[C@@H]1[C@@H](OC(N)=O)[C@@H](O)[C@H](Oc2ccc3c(O)c(NC(=O)c4ccc(O)c(CC=C(C)C)c4)c(=O)oc3c2C)OC1(C)C
- Activity [1]: 90%
- inhibition [2]: Active

Compound: COC1=C2C[C@@H](C)C[C@H](OC)[C@H](O)[C@@H](C)/C=C(\C)[C@H](OC(N)=O)[C@@H](OC)/C=C\C=C(/C)C(=O)NC(=CC1=O)C2=O
- Activity [3]: Active
- Activity [4]: 0%
- inhibition [5]: Active

Compound: CC(C)=CCC[C@]1(C)C=Cc2c(O)c3c(c(CC=C(C)C)c2O1)O[C@]12C(=C[C@@H]4C[C@H]1C(C)(C)O[C@@]2(C/C=C(/C)C(=O)O)C4=O)C3=O [GAMBOGIC ACID]
- inhibition [6]: Active
- inhibition [7]: Dose-dependent effect
- IC50 [8]: 2000 nM
- inhibition [9]: inactive
- Activity [10]: inactive
- Activity [11]: 10%
- inhibition [12]: Dose-dependent effect
- GI50 [13]: 1500 nM
- inhibition [14]: Active
- inhibition [15]: Active
- inhibition [16]: Dose-dependent effect
- GI50 [17]: 800 nM
- inhibition [18]: Dose-dependent effect
- inhibition [19]: Dose-dependent effect
- inhibition [20]: Dose-dependent effect
- inhibition [21]: Dose-dependent effect
- Activity [22]: inactive
- inhibition [23]: Dose-dependent effect
- inhibition [24]: Dose-dependent effect
- Kd [25]: 7000 nM
- Kd [26]: 9800 nM
- inhibition [27]: Dose-dependent effect
- Kd [28]: 7600 nM

Compound: CO[C@H]1[C@H](OC(=O)c2ccc(C)[nH]2)[C@H](O)[C@@H](Oc2ccc3c(O)c(NC(=O)c4c[nH]c(C(=O)Nc5c(O)c6ccc(O[C@H]7OC(C)(C)[C@@H](OC)[C@H](OC(=O)c8ccc(C)[nH]8)[C@@H]7O)c(C)c6oc5=O)c4C)c(=O)oc3c2C)OC1(C)C
- Activity [29]: 80%
- inhibition [30]: Active

Compound: CC1=C(O)C(=O)C=C2C1=CC=C1[C@@]2(C)CC[C@@]2(C)[C@@H]3C[C@](C)(C(=O)O)CC[C@]3(C)CC[C@]12C [CELASTROL]
- IC50 [8]: 20000 nM
- inhibition [31]: Active
- Activity [32]: inactive
- Activity [33]: 40%

Compound: SODIUM MOLYBDATE
- inhibition [34]: Active
- Activity [35]: Active
- Activity [36]: 10%
